# Test results reported in PubChem BioAssay.
# A number with no mark means an inactive call. Results filed as inconclusive are left out. The source made the active and inactive calls.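 The calls were made as follows, unless noted: active = growth inhibition above 25% in both replicates, a cutoff set 3 SD above the mean; inconclusive = above 25% in only one replicate; inactive = the rest.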
# Experiments:
# [1] = OD615 S. cerevisiae growth inhibition, permissive medium, pilot counter-assay, permissive growth control for S. cerevisiae lifespan shortening project (AID 705); conditions: OD615, 24 h, at 10 µM, hits give high values
# In short: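 System: engineered DeaD yeast; Medium: permissive raffinose/galactose medium; Compound dosing: 10 µM single dose, 0.25% DMSO; Incubation: 4 h cell pre-growth, 24 h exposure at 30 °C; Technique: OD at 615 nm; Evaluation: growth inhibition from lowered OD615 after 24 h.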
# [2] = Restrictive medium S. cerevisiae growth inhibition, OD615, pilot screen of yeast lifespan reduction project, restrictive growth control (AID 706;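 active = growth inhibition above a set limit, 3 SD over mean compound inhibition, in both replicates, cut at about 43% in these data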;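 also: modified DeaD lifespan yeast strain shifted to restrictive glucose medium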); conditions: OD615, 48 h, at 10 µM, hits give high values
# In short: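 Material: modified S. cerevisiae; buffer or medium: CSMM-D glucose medium; doses: one concentration, 10 µM final, 0.25% DMSO; incubation: 48 h compound exposure at 30 °C; detection: optical density at 615 nm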
# [3] = viability gain of MRP-1-high H69AR cells under doxorubicin, pilot screen, MRP-1 activator project, CellTiter-Glo, duplicate (AID 807;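 active = viability increase at or above a cutoff of the median across tested compounds plus 3 SD, cut at about 8.5% in these data, passing the limit was not always enough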;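 also: compound pretreatment 18-22 h then 72 h combined with doxorubicin; 0% = doxorubicin alone and 100% = vehicle without doxorubicin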); conditions: H69AR viability with doxorubicin, CellTiter-Glo luminescence; at 10 µM; hits give high values
# [4] = growth suppression of beta-catenin knockout HCT116, pilot screen, human colon tumor cells (AID 823;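 active = cell viability at or below a set limit in both duplicate runs, the limit being the all-compound median minus 4 SD, cut at about 23% in these data, passing the limit was not always enough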;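 also: 0% = wells killed by 20 µM Hyamine and 100% = untreated DMSO cell wells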); conditions: CellTiter-Glo, 60 h, at 10 µM, hits give low values
# [5] = growth suppression of PTEN-deleted HCT116, pilot screen, cell-based, HCT116 clonal line, CellTiter-Glo (AID 824;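 active = viability at or below 27.92% in each of two runs, the all-compound median minus 4 SD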;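 also: 0% = 20 µM Hyamine control and 100% = vehicle cell control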); conditions: 60 h, at 10 µM, hits give low values
# [6] = inhibitors of the yeast RAM network, pilot screen, dse1pr::URA3 reporter, 5-FOA selection (AID 869;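 active = inhibition over a set limit, the all-compound mean plus 3 SD, in both replicate runs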;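 also: 0% = DMSO wells with no growth and 100% = 10 µM 1-NA-PP1 with full growth; RAM network block rescues cells from 5-FOA so hits raise OD615 growth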); conditions: S. cerevisiae dse1pr::URA3 5-FOA growth, OD615, 2 d; at 10 µM; hits give high values; strain carries analog-sensitive mutant Cbk1 kinase
# [7] = RAM signaling pathway blockade in yeast – S. cerevisiae, Pdr1DBD-CYC8 efflux-inhibited sensitized strain, primary screen (AID 1298;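 active = RAM network inhibition above 8.4% in each of two replicates, 3 SD over the compound average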;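 also: 0% = DMSO untreated cells without growth and 100% = 10 µM 1-NA-PP1 full growth; higher means more yeast growth rescued from 5-FOA killing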); conditions: S. cerevisiae cbk1-as DSE1-URA3 strain, 5-FOA growth OD615, 2 d; at 50 µM; hits give high values
SMILES,growth inhibition [1] [%],growth inhibition [2],viability increase [3] [%],viability [4] [%],viability [5] [%],inhibition [6] [%],RAM network inhibition [7] [%]
O=C1C2CCCN2C(c2ccccc2F)N1c1cccc(Cl)c1 (stereo not drawn),1.87,1.65%,-0.32,97.8,102,-0.43,1.7
O=C(O)CSc1cccc2cccnc12,15.6,44.6% (active),-0.24,96.5,102,1.17,1.05
CCOC(=O)N1CCN(C(=O)C(C)(C)Oc2ccc(Cl)cc2)CC1,-8.16,-2.48%,-1.61,93,96.1,0.28,3.09
CC1=C(C(N)=O)C(c2ccccn2)n2nc(SCc3ccccc3Cl)nc2N1 (stereo not drawn),-4.42,-12.1%,-1.33,90.5,83.3,1.04,0.26
NC(=O)CSc1nnc(Cn2c(=O)sc3ccccc32)n1CCc1ccccc1,1.14,26.2%,-1.54,101,94.2,0.275,4.54
O=C(NCc1cccnc1)NC1(c2ccccc2)CC1,-2.17,-17.7%,0.15,106,100,0.49,0.4
Cn1cccc1Cc1nnc(SCC(=O)NC2CCCCC2)n1CCc1ccccc1,9.32,23.6%,-2.17,79.6,81.5,1.58,8.9
CCOC(=O)Cc1csc(NC(NC(=O)CC)(C(F)(F)F)C(F)(F)F)n1,0.765,-2.19%,-0.75,99.6,96.7,3.13,6.43
CCCCN(C(=O)NC(=O)Nc1nc2ccc(OC)cc2s1)S(C)(=O)=O,-2.28,-3.95%,-0.44,92.6,103,-0.04,1.09
Cc1ccc(S(=O)(=O)/N=C(\CN2CCCCC2)N2CCOCC2)cc1,-11.4,-13.2%,-1.32,101,95,0.44,4.62
c1cc2c3c(cccc3c1)C(N1CCCCC1)=N2,1.8,-3.38%,-4.54,72.1,74.4,0.665,1.88
Cc1ccc(SCCNC(=O)C(CO)(CO)CO)cc1,2.57,-1.61%,-0.51,101,98.7,0.935,0.52
CC(=O)NC(NC(C)=O)c1ccc(N(C)C)cc1,2.72,16.3%,-0.12,100,100,-0.22,-0.26
N#CN=C1SCCS1,-5.58,-14.9%,-0.61,103,99,1.71,0.1
Cc1ccc(S(=O)(=O)NCCCN2CCOCC2)c(C)c1,-5.02,-7.8%,-1.19,96.8,95.5,2.29,5.89
CC1CSc2nnc(CCc3ccccc3)n21 (stereo not drawn),2.06,-7.96%,-2.61,107,89.2,0.37,-0.11
CC1CCCCN1c1nnc(NC(=O)Cn2c(=O)oc3ccccc32)s1 (stereo not drawn),-4.21,-14.8%,-1.54,110,97.8,-0.575,4.48
COc1ccc(N2CSC3=C(C#N)C(c4cc(OC)c(OC)cc4OC)CC(=O)N3C2)c(OC)c1 (stereo not drawn),-2.5,31.1%,-5.15,71.6,76.7,1.16,2.63
Cc1cc(Nc2ncc(Cl)cc2Cl)n(-c2ccccn2)n1,-1.14,3.23%,-5.35,89.3,76.5,1.93,4.08
C=CCn1c(SCC(=C)C)nc2c1c(=O)[nH]c(=O)n2C,-14.8,-25.6%,-0.41,109,97,-0.415,1.55
Cc1onc(-c2ccccc2Cl)c1C(=O)OCN1C(=O)c2ccccc2C1=O,-16.8,-12.5%,-2.89,90,99,0.93,5.34
CC(=O)N1CCC(N(CCCOC(C)C)C(=O)Nc2ccc(Cl)cc2)CC1,-2.75,0.145%,-0.86,93,95.9,0.365,3.16
Cc1cccc(NC(=O)CSc2nnc(-c3ccccc3)n2N)c1C,-9.02,-15.1%,-2.08,94.4,90.2,1.85,0.16
O=C(OCN1C(=O)c2ccccc2C1=O)c1ccco1,-3.8,0.045%,-2.17,96.7,93.3,3.23,3.35
